NS3 helicase inh – blocks Hepatitis C virus NS3 helicase unwinding; NS3 helicase DNA unwinding, Cy5 molecular beacon fluorescence; inhibition, % at 10.9 µM; 0.56% of 290,000 active; AID 1800;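 active = inhibition above the mean of all tested compounds plus 3 SD, set per campaign, cut at about 35% in these data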;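 note: 0% = DMSO wells and 100% = thioflavine S control wells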
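Test system: hepatitis C virus NS3 helicase domain fragment enzyme. Also added: annealed dual-labelled DNA beacon duplex, ATP-started. Timing: 60 min unwinding reaction at 25 °C after ATP addition. Technique: Cy5 fluorescence. Measure: % inhibition of unwinding.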
UBC9 SUMO inh – inhibitors of human SUMOylation (UBC9); P63279; HTRF SUMOylation assay, SAE1/SAE2 + UBC9, in vitro; inhibition, % at 35 µM; 0.36% of 290,000 active; AID 2006; in the data active = inhibition above about 50%, passing the limit was not always enough
Target sequence (P63279 whole entry, looked up): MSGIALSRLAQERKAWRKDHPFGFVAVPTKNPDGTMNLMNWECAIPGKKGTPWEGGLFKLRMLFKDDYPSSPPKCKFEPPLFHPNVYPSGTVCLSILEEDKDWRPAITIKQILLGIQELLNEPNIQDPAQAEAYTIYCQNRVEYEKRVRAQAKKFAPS
VIM-2 inh – inhibitors of Pseudomonas aeruginosa VIM-2 metallo-beta-lactamase | purified VIM-2, nitrocefin hydrolysis, epi-absorbance fluorescence | 0.89% of 290,000 active | inhibition, % at 5.6 µM | AID 1527;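 active = inhibition above the mean of all tested compounds plus 3 SD, cutoff set per screening run, cut at about 7.5% in these data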;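 note: red hydrolysis product quenches plate fluorescence so inhibitors raise well fluorescence; 0% = enzyme with DMSO and 100% = DMSO without enzyme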
FID counter – counter-screen for HCV NS3 helicase inhibitors: DNA intercalator displacement | DNA fluorescent intercalator displacement, fluorescence | AID 1845 | inhibition, % at 7.9 µM | 0.17% of 290,000 active; in the data active = inhibition above about 37%;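 note: 0% = vehicle and 100% = reference compound; higher means more ethidium bromide displaced from hairpin DNA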
IMP-1 inh – blocks Pseudomonas aeruginosa IMP-1 metallo-beta-lactamase. purified IMP-1, nitrocefin hydrolysis, epi-absorbance fluorescence. inhibition, % at 5.6 µM. 0.45% of 290,000 active. AID 1556;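 active = inhibition above the mean plus 3 SD of all compounds in the same screening run, cut at about 4.5% in these data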;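 note: 0% = IMP-1 with DMSO and 100% = DMSO wells lacking enzyme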
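System: purified recombinant IMP-1 beta-lactamase. Medium: Zinc- and detergent-supplemented HEPES buffer, pH 7.1. Compound: one 5.6 µM dose […]. Schedule: 15 min preincubation plus 25 min reaction at 25 °C. Technique: Epi-absorbance fluorescence, 480 nm excitation, 530 nm emission.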
Numbers without * were called inactive; . = not tested or not shown. An excerpt weighted towards active compounds, which were near 2.1% of everything screened.

SMILES	NS3 helicase inh	UBC9 SUMO inh	VIM-2 inh	FID counter	IMP-1 inh
CCOc1cc(CNCc2cccnc2)cc(Br)c1OCC(N)=O	-3	9	-1	3	-2
S=c1[nH]nc(-c2ccco2)n1-c1ccccc1Cl	4	15	16*	-4	-3
CN(C)S(=O)(=O)c1ccc(C(=O)N2CCN(S(=O)(=O)c3cccs3)CC2)cc1	4	22	-2	-6	-4
CCOc1ccc(NCc2cccn2-c2nnc(N3CCC(C(=O)NCCCN4CCCCC4CC)CC3)s2)cc1 (stereo not given)	-83	-1	1	40*	-5
Cc1c2c(n3c(nc4ccccc43)c1C#N)N(c1ccccc1)CC2	4	20	4	-5	-5
COCCNC(=O)C(c1ccc(F)cc1)N(Cc1cccs1)C(=O)CCC(=O)Nc1ccccn1 (stereo not given)	0	-18	-4	-34	-2
CCC(C)NCCOc1ccc(C(C)(C)c2ccccc2)cc1 (stereo not given)	-42	12	-3	39*	-2
COc1cc(CNc2ccc(O)cc2)cc(Br)c1OCc1ccccc1F	19	91*	-3	1	-4
CCOCCCNc1c2c(nc3cc(-c4ccc(F)cc4)nn13)CCC2	-3	9	-1	-5	-1
Cc1cccn2c(=O)c3cc(S(=O)(=O)c4ccccc4)c(=N)n(Cc4cccnc4)c3nc12	-14	-7	10*	-4	-2
Cc1nn(C)c(-c2n[nH]c(=S)n2-c2ccccc2)c1Cl	-11	3	4	-16	-2
COC(=O)c1c(C(=O)OC)c(-c2ccc(Cl)c(Cl)c2)n2c1CCC2	-2	12	1	-6	0
COc1ccc(OC)c2c1C(=O)C(Cl)=C(Cl)C2=O	7	24	8.3*	2	-2
Cc1ccc2[nH]c3c(NCCN4CCOCC4)ncnc3c2c1	2	-7	4	23	1
C#CCOCCOCCOCCNc1nc(N2CCN(C(=O)[C@H](CCC(=O)O)n3cc(C(N)CC(C)C)nn3)CC2)nc(N2CCN(C(=O)[C@H](CCC(=O)O)n3cc(C(N)[C@H](C)CC)nn3)CC2)n1 (stereo not given in full)	-10	18	-2	-39	-3
CCCc1nc2nc(C)c(NS(=O)(=O)c3ccc(C4CCCCC4)cc3)c(=O)n2[nH]1	4	14	2	-41	-1
CC1CCN(S(=O)(=O)c2cn(CC(=O)Nc3ccc(OC(F)(F)F)cc3)cn2)CC1	7	-4	-3	-4	8.8*
CN1CCN(C(=O)c2ccc3c(Cl)c4c(nc3c2)CCCC4)CC1	-4	0	11*	5	1
CN(CC(=O)NCc1ccccc1)Cc1cccc(F)c1	0	8	-2	9	5.6*
O=C(Cc1ccc(-c2ccccc2)cc1)Nc1ccccc1	-26	12	0	-3	2
NC(=O)CC[C@@H]1NC(=O)C(Cc2ccc(O)cc2)NC(=O)c2cc([N+](=O)[O-])cc(F)c2NCCC[C@@H](C(N)=O)NC1=O (stereo not given in full)	-1	-13	-1	-9	-3
Fc1ccccc1Cc1noc(CN(Cc2ccccn2)CC2CCCO2)n1 (stereo not given)	-12	6	-2	-21	-3
Cc1c(NC(=S)N/N=C/c2cccc(O)c2)c(=O)n(-c2ccccc2)n1C	1	10	10*	-7	-2
O=[N+]([O-])c1cccc(C=Nc2cccc3ccccc23)c1O	28	51*	-1	8	2
N#Cc1ccccc1NC(=S)NC(=O)c1cccnc1	-2	-2	-3	-4	-1
SMILES	NS3 helicase inh	UBC9 SUMO inh	VIM-2 inh	FID counter	IMP-1 inh
COC(=O)c1cc(N=C(N)N=C(N)N)cc(C(=O)OC)c1	7	3	9.0*	1	-3
Cn1cc(Cl)c(-c2n[nH]c(=S)n2-c2ccc(F)cc2)n1	6	6	11*	-5	-1
O=C(N/N=C/C=C/c1ccccc1[N+](=O)[O-])c1cccs1	-2	-8	-3	1	-3
COc1cc(NC(=O)c2ccc3c(c2)OCO3)c2ncccc2c1	1	-27	0	-4	1
CC[C@@]1(O)C(=O)OCc2c1cc1n(c2=O)Cc2cc3c(N)cccc3nc2-1	.	95*	.	.	.
CCC1Oc2ccc(C)cc2N(CC(=O)NCC2CCCO2)C1=O (stereo not given)	4	-4	-2	-14	-1
O=c1[nH]c(=O)n(Cc2ccccc2)c2c1CCC2	4	6	1	-2	5.0*
Cc1cc2oc(=O)c(CC(=O)NCCCN(C)C)c(C)c2c2occ(C(C)(C)C)c12	-41	17	8.9*	37*	1
OCCN1CCN(c2ncnc3c2sc2nc(N4CCOCC4)c4c(c23)CCC4)CC1	3	18	9.9*	-1	0
C=CCn1c(-c2ccoc2)n[nH]c1=S	-7	5	10*	2	-4
C=CCNc1nnc(Cc2ccc(C(C)C)cc2)c(=O)[nH]1	1	11	-3	-9	-3
CC(=O)Nc1ccc(N=Nc2ccc(O)cc2)cc1	-2	17	0	4	0
COc1ccc(CC(=O)Oc2ccccc2[N+](=O)[O-])cc1	2	7	0	1	13*
CCN(CC)C(=O)CSc1nc(N)c(C#N)c(-c2cccs2)c1C#N	-2	-2	-1	-5	-2
CCOC(=O)/C=C(\C)Sc1cc(O)c2ccccc2c1O	12	74*	1	-3	0
CCOC(=O)c1cnc2ccc(C)cc2c1NCCN1CCOCC1	-3	-5	4	8	0
COc1ccc(-c2cc(C(=O)OCC(=O)N(C)C)c3ccccc3n2)cc1	-14	22	1	-22	4.7*
CCCCCN(C(=O)CN1CCC(Cc2ccccc2)CC1)c1c(N)n(CCCC)c(=O)[nH]c1=O	-12	0	-1	15	-1
O=C(NCc1cccc(OC(F)(F)F)c1)C1CCC(=O)N(Cc2cccc(F)c2)C1 (stereo not given)	-1	6	-2	-24	-2
COc1ccccc1Oc1ccc2c(c1)C(=O)N(c1ccc(Br)c3cccnc13)C2=O	6	0	-1	-1	4.9*
O=C(/C=C/c1c[nH]c2ccccc12)c1cccc2ccccc12	-6	10	-1	-1	-3
COc1cccc(Cn2c(=O)c3ccccc3n3nc(C)cc23)c1	18	-1	9.1*	-10	1
CC(C)Cc1nnc(NS(=O)(=O)Cc2ccccc2)s1	6	14	10*	-14	-4
c1cncc(-c2nc(-c3ccco3)cs2)c1	6	13	-2	-7	0
CCNC(=O)c1ccc2c(c1)C1C3CCC(C3)C1C(c1ccccc1)N2 (stereo not given)	-7	-2	-3	96*	-2

Source: PubChem BioAssay (several laboratories)
